This note sets out measurements from ChEMBL document CHEMBL2150974 (J Med Chem, 2012).

Test [1] has as its target Aurora kinase B (Homo sapiens) (UniProt Q96GD4). Briefly: Inhibition of AuroraB at 10 uM.
The target of test [2] is Tyrosine-protein kinase receptor UFO (Homo sapiens) (UniProt P30530). Briefly: Inhibition of AXL at 10 uM.
Test [3] has as its target Vascular endothelial growth factor receptor 2 (Homo sapiens) (UniProt P35968). Put plainly: Inhibition of VEGFR2 at 10 uM.
In test [4] the target is Proto-oncogene tyrosine-protein kinase Src (Homo sapiens) (UniProt P12931). Briefly: Inhibition of SRC at 10 uM.
Proto-oncogene tyrosine-protein kinase Src (Homo sapiens), sequence (P12931 2-536 limits assumed): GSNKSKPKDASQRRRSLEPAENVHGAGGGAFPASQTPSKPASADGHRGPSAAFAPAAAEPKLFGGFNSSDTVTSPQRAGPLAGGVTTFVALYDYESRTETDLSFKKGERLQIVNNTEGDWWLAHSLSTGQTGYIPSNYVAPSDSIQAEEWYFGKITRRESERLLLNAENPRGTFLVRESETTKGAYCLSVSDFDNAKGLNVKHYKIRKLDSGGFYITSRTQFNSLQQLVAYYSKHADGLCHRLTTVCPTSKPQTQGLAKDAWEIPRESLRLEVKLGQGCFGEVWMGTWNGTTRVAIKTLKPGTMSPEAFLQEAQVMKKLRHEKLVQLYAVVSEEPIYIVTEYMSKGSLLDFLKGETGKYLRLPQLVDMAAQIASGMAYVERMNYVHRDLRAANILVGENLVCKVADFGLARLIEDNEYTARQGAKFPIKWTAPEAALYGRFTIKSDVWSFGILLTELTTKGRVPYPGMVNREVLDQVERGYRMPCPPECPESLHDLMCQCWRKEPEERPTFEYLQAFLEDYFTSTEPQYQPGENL
The target in test [5] is T1, NUAK family SNF1-like kinase 1 (Homo sapiens) (UniProt O60285).
T1 sequence (whole entry): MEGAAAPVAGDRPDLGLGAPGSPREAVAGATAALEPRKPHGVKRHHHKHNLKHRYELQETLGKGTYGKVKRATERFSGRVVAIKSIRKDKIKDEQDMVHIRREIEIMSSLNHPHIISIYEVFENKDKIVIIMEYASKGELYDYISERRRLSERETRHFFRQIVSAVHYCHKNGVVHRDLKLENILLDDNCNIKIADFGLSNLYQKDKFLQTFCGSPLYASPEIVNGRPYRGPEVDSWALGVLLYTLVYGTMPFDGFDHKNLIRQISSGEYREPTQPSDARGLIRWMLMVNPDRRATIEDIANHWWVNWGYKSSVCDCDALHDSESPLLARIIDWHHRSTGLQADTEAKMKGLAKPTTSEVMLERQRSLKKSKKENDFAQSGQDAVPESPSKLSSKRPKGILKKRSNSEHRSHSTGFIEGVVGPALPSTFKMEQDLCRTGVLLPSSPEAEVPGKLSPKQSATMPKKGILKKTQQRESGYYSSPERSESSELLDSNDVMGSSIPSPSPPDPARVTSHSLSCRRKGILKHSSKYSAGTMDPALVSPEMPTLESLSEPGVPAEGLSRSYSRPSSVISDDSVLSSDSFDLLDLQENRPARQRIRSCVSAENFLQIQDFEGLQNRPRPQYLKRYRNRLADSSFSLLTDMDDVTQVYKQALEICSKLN
Put plainly: Inhibition of ARK5 at 10 uM.

For test [6], the target named is Casein kinase II subunit alpha (Homo sapiens) (UniProt P68400). Put plainly: Inhibition of CK2alpha1 at 10 uM.
Test [7] has as its target Focal adhesion kinase 1 (Homo sapiens) (UniProt Q05397). Briefly: Inhibition of FAK at 10 uM.
For test [8], the target named is Insulin receptor (Homo sapiens) (UniProt P06213). Put plainly: Inhibition of INSR at 10 uM.
Insulin receptor (Homo sapiens), sequence (P06213 28-758 limits assumed): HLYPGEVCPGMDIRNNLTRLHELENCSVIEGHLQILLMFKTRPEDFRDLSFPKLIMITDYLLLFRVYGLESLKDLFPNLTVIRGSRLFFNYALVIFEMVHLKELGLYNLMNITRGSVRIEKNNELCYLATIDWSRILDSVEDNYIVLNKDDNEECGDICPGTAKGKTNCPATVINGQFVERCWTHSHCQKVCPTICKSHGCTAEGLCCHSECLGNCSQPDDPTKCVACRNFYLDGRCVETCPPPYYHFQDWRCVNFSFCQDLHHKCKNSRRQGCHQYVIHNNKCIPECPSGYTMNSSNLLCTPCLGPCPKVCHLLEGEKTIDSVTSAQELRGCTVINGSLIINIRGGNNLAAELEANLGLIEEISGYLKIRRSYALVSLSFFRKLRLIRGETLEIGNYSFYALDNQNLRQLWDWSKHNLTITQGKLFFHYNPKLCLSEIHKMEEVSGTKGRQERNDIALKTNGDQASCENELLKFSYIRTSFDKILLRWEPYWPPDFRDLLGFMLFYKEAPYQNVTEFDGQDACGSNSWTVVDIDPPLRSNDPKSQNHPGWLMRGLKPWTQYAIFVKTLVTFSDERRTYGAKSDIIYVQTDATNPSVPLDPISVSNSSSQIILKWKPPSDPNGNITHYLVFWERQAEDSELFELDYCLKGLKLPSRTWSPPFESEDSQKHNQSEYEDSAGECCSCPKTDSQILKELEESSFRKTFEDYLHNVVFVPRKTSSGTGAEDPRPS
Insulin receptor (Homo sapiens), sequence (P06213 763-1382 limits assumed): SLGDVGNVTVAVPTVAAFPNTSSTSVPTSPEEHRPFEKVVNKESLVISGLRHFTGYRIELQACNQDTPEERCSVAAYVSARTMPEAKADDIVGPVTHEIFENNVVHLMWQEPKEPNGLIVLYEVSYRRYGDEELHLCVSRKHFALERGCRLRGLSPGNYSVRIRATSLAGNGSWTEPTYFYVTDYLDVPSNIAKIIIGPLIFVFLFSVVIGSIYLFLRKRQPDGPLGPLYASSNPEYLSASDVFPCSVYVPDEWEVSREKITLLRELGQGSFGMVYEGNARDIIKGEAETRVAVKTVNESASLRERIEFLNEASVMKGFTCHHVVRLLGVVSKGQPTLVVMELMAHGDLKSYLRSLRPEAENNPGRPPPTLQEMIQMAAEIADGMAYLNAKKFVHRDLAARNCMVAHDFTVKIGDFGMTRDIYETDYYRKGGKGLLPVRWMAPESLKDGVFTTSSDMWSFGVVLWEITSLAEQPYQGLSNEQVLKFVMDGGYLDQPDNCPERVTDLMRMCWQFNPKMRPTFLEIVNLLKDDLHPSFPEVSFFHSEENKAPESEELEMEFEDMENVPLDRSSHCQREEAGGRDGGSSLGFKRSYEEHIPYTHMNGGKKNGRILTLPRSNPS
In test [9] the target is T2, Mitogen-activated protein kinase 14 (Homo sapiens, UniProt Q16539). Briefly: Inhibition of p38alpha by immunosorbent based kinase assay.
T2 sequence (Q16539 whole entry): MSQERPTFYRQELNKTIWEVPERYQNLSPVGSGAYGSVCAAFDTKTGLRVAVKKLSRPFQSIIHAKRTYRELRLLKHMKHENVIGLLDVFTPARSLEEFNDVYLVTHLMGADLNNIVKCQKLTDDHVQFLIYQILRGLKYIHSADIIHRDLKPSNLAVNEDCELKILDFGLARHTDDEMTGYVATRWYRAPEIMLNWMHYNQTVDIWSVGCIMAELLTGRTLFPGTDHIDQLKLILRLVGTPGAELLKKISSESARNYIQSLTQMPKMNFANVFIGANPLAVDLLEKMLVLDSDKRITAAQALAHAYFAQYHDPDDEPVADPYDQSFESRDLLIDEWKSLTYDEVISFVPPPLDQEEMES
Test [10] addresses T2, Mitogen-activated protein kinase 14. Briefly: Inhibition of p38alpha-dependent TNFalpha production in human whole blood at 100 uM. A digest of the protocol:
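Freshly drawn human whole blood, used diluted so that serum albumin and other plasma proteins are present; inhibition of TNF-α release from the blood's immune cells measured.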

The target in test [11] is Insulin-like growth factor 1 receptor (Homo sapiens) (UniProt P08069). Briefly: Inhibition of IGF1R at 10 uM.
Test [12] concerns Serine/threonine-protein kinase B-raf (Homo sapiens), P15056 [V600E]. Briefly: Inhibition of BRAF V600E mutant at 10 uM.
Test [13] deals with BDNF/NT-3 growth factors receptor (Homo sapiens) (UniProt Q16620). Briefly: Inhibition of TRKB at 10 uM.
BDNF/NT-3 growth factors receptor (Homo sapiens), sequence (Q16620 32-822 limits assumed): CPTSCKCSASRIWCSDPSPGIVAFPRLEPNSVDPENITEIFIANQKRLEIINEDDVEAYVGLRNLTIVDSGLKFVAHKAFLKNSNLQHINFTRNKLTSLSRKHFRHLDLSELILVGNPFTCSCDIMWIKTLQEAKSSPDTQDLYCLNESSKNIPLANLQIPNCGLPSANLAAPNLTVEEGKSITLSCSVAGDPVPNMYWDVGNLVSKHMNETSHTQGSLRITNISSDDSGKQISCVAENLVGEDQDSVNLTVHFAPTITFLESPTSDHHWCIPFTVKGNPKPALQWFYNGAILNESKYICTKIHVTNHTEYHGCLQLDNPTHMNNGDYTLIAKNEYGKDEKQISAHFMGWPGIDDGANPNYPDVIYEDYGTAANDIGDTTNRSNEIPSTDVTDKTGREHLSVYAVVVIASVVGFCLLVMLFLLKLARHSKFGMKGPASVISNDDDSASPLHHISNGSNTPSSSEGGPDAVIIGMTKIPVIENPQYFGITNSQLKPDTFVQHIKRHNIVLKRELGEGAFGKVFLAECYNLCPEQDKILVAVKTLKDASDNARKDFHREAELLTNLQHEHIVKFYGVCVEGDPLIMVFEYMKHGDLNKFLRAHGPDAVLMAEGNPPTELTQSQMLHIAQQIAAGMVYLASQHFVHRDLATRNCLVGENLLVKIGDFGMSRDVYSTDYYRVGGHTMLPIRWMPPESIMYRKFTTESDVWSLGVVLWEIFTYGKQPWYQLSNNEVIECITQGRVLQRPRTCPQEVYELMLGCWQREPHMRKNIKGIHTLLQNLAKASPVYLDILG
The target of test [14] is Hepatocyte growth factor receptor (Homo sapiens) (UniProt P08581). Put plainly: Inhibition of MET at 10 uM.
Test [15] deals with Serine/threonine-protein kinase N1 (Homo sapiens) (UniProt Q16512). Put plainly: Inhibition of PRK1 at 10 uM.
Serine/threonine-protein kinase N1 (Homo sapiens), sequence (Q16512 2-942 limits assumed): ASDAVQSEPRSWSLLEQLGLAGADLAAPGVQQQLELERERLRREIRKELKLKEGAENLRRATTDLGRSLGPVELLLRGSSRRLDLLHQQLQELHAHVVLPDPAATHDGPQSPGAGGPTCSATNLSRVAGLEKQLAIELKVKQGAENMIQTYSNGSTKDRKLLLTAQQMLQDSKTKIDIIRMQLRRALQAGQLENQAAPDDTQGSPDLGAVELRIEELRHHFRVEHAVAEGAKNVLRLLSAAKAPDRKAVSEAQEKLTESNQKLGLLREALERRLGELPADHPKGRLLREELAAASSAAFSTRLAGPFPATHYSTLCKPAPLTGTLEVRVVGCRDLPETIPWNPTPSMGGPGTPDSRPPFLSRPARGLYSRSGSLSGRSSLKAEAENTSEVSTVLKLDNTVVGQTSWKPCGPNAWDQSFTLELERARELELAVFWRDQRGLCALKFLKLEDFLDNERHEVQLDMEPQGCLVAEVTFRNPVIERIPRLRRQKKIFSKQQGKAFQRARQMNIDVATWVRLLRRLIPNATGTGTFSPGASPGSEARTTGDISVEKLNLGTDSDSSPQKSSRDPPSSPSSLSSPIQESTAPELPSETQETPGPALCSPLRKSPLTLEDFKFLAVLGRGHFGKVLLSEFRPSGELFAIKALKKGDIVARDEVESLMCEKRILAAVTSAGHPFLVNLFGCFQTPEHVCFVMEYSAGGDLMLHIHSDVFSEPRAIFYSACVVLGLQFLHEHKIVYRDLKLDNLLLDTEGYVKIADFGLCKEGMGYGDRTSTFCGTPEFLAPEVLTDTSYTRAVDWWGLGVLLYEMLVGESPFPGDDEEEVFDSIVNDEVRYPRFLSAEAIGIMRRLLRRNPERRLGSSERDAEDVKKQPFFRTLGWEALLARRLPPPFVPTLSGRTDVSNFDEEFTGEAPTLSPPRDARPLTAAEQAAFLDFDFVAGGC
In test [16] the target is Serine/threonine-protein kinase PLK1 (Homo sapiens) (UniProt P53350). Briefly: Inhibition of PLK1 at 10 uM.
Test [17] addresses T3, Serine/threonine-protein kinase PLK4 (Homo sapiens) (UniProt O00444).
T3 sequence (whole entry): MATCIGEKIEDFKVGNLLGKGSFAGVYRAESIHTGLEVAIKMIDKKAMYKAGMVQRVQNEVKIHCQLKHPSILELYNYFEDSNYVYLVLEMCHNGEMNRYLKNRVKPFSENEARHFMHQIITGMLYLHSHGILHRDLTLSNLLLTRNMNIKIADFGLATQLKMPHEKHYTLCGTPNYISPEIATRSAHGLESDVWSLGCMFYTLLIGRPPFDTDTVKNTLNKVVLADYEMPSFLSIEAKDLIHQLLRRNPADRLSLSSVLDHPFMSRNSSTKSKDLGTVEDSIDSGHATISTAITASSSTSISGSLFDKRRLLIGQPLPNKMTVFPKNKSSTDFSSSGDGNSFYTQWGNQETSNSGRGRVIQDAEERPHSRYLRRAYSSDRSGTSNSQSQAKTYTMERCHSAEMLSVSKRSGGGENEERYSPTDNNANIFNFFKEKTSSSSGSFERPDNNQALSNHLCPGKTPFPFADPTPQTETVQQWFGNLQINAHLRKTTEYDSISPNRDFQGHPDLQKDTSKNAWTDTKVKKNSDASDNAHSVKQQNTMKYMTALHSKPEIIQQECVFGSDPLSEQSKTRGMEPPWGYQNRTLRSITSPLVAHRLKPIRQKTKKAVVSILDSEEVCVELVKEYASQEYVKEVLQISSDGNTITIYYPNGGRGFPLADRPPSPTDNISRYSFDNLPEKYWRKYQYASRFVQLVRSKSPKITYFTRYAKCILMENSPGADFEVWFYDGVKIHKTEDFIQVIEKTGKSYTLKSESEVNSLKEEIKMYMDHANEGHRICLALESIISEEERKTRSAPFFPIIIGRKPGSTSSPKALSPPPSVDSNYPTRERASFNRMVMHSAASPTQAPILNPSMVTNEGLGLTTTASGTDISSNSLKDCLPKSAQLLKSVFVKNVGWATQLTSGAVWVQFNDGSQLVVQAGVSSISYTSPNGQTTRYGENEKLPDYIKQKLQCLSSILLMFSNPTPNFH
Put plainly: Inhibition of SAK at 10 uM.

Test [18] concerns the target RAC-alpha serine/threonine-protein kinase (Homo sapiens) (UniProt P31749). Put plainly: Inhibition of AKT1 at 10 uM.
The target of test [19] is T2, Mitogen-activated protein kinase 14. Put plainly: Inhibition of p38alpha at 10 uM by immunosorbent based kinase assay.
The target is the same in test [20]. Put plainly: Inhibition of p38alpha-dependent TNFalpha production in human whole blood.

As usually defined, the inhibition is the share of the control response that was lost under treatment. What is called IC50 is the concentration at which inhibition is half-maximal.

Active and inactive are the calls of the source. The rule behind the calls is not given here.

Tyrosine-protein kinase receptor UFO (Homo sapiens), sequence (P30530 whole entry): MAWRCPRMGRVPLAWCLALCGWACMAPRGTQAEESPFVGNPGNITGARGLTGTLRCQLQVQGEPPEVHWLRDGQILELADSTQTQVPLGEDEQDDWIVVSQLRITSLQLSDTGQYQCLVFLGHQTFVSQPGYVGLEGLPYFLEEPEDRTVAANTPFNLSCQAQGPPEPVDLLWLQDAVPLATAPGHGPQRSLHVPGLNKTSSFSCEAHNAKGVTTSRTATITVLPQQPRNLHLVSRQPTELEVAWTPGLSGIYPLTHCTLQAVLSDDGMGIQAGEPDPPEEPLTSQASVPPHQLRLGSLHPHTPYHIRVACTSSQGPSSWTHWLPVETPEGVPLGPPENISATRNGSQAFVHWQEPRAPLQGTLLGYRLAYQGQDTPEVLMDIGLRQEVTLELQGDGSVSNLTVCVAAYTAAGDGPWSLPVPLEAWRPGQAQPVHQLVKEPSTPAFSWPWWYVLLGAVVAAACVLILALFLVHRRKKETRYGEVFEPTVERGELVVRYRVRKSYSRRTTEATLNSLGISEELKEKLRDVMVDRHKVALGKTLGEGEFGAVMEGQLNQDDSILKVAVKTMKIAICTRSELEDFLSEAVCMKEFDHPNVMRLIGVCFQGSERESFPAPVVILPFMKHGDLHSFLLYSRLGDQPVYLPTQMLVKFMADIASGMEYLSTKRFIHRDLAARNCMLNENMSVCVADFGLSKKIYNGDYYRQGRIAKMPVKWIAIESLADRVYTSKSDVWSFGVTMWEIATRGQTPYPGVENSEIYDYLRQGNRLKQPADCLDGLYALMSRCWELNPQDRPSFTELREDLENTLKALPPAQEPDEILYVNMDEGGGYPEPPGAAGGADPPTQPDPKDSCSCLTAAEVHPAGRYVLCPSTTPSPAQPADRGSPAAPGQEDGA

In the case of `CC1(C)OC[C@H](COc2cccc3c2CCc2cc(Nc4ccc(F)cc4F)ccc2C3=O)O1`, the inhibition entry in test [1], in test [2], in test [3], in test [4], in test [5] and in [6] was “inactive” throughout. Besides, the inhibition entry in [7], in test [8], in test [11], in test [12], in test [13] and in test [14] was “inactive” each time. Besides, the inhibition entry in [15], in [16], in test [17] and in [18] was “inactive” throughout. Also, the midpoint of inhibition in test [9], the IC50, lay at 440 nM. The molecule further showed an inhibition in test [10] of 40%.

For `COc1ccc2ccc3cc(Nc4ccc(F)cc4F)ccc3c(=O)c2c1`, the inhibition result in [1], in test [2], in test [3], in test [4], in test [5] and in [6] was “inactive” in each case. In addition, the inhibition result in test [7], in test [8], in test [11], in [12], in test [13] and in test [14] was “inactive” throughout. In addition, the inhibition result in test [15], in test [16], in test [17] and in test [18] was “inactive” in each case. Besides, in test [19], the inhibition was 21%.

Regarding `COc1ccc2c(c1)C(=O)c1ccc(-c3ccccc3)cc1CC2`, the inhibition entry in test [1], in [2], in [3], in test [4], in test [5] and in test [6] was “inactive” each time. Moreover, the inhibition entry in test [7], in [8], in [11], in [12], in test [13] and in [14] was “inactive” each time. The inhibition entry in [15], in test [16], in [17] and in test [18] was “inactive” throughout. The inhibition in [19] is 32%.

Take `O=C1c2ccc(Nc3ccc(F)cc3F)cc2CCc2c(OC[C@H](O)CO)cccc21`: the inhibition entry in test [1], in test [2], in test [3], in [4], in [5] and in test [6] was “inactive” in each case. The inhibition result in [7], in test [8], in [11], in test [12], in test [13] and in [14] was “inactive” in each case. Further, the inhibition result in test [15], in test [16], in test [17] and in [18] was “inactive” in each case. Further, the IC50 came to 100000 nM in test [20] and 20 nM in test [9].

As for `COc1ccc2c(c1)C(=O)c1ccc(Nc3ccc(C(F)(F)F)cc3N)cc1CC2`, the inhibition entry in test [1], in [2], in test [3], in test [4], in test [5] and in test [6] was “inactive” throughout. Also, the inhibition entry in test [7], in test [8], in [11], in [12], in test [13] and in test [14] was “inactive” in each case. Also, the inhibition result in test [15], in test [16], in [17] and in test [18] was “inactive” each time. Besides, the IC50 in test [20] was found to be 25500 nM; in test [9], 900 nM.
